Sampled rows, rich in hits. Any-hit rate of the full collection: about 3.1%.
FGF22 binding – shifts melting point of recombinant human FGF22; Q9HCT0; recombinant FGF22 thermal shift, SYPRO orange fluorescence; percent of sucrose octasulfate shift, DMSO zero; activity (Tm shift, normalised), % at 9.99 µM; 340,000 tested, 1.5% active;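 active means mean Tm shift, scaled 0 neutral to 100 positive control, at about 1.3% or above, every replicate too, limit read from the data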
Target sequence (Q9HCT0 whole entry, looked up): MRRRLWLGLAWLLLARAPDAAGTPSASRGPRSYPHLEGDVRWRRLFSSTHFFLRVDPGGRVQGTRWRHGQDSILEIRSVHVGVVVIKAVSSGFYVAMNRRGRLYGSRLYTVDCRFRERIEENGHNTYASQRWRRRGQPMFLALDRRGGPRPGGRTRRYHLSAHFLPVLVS
Env fusion inh – HIV envelope-mediated fusion inhibition; HeLa-JRFL Env/CEM21 cell fusion, luciferase; AID 651610; 360,000 tested, 1.1% active; inhibition, % at 12.3 µM;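 active means mean replicate inhibition score of at least 50 and every replicate individually at or above 50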;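 further: 0% = plate neutral controls and 100% = maraviroc near 300 nM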
EWS-Fli block – EWS/Fli transcriptional activity inhibition | 350,000 tested, 0.67% active | inhibition, % at 12.6 µM | A673 NR0B1-luciferase reporter, viability-normalised | AID 651661;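 active means mean inhibition of at least 50% after viability correction, with every replicate also passing that limit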;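 further: firefly luciferase signal divided by Alamar Blue viability fluorescence both relative to DMSO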
PAX8 inh HTS – lowers PAX8-driven luciferase in RMG-I cells | inhibition, % at 12.6 µM | 360,000 tested, 1.2% active | AID 652154 | RMG-I TPO-luciferase reporter, SteadyGlo, 24 h;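 active means mean replicate inhibition at least 60% with every replicate also reaching 60%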;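 further: luciferase light reporting Pax8 driven TPO promoter activity; plate controls were median of neutral control wells for no effect and mitoxantrone controls for full effect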
PGC1a acetyl inh – PGC1a acetylation modulation, inhibitor mode; U2OS PGC1a acetylation, AlphaScreen anti-acetyl-lysine; with virally co-expressed GCN5 acetyltransferase; inhibition, % at 15.6 µM; 350,000 tested, 0.17% active; AID 651687;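 active means every replicate shows inhibition of at least 40%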;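 further: 0% = neutral control wells and 100% = positive control wells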
FN deposition inh – fibronectin deposition inhibition. AH1F fibroblasts, Alexa488-fibronectin deposition fluorescence, overnight. inhibition, % at 12.6 µM. 350,000 tested, 0.086% active. AID 743247;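 active means mean inhibition across replicates of 30% or more, regardless of how many single replicates reach that level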;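 further: positive control wells lacked labelled fibronectin entirely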
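Material: AH1F fibroblast monolayer depositing Alexa488-labelled fibronectin into matrix | Input: 10000 AH1F cells/well | Medium: DMEM plus 2% serum, read in PBS | Reagent: Alexa488-fibronectin, 24 nM final in well | Compound dosing: One dose per compound, pinned | Schedule: 1 h adhesion, overnight exposure | Measured by: Fluorescence at 485 nm excitation, 525 nm emission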
Numbers without * were called inactive; ? = inconclusive; nt = no result given; [ ] = another dose, or the depositor's remark.

SMILES	FGF22 binding	Env fusion inh	EWS-Fli block	PAX8 inh HTS	PGC1a acetyl inh	FN deposition inh
Cc1ccc(S(=O)(=O)N2C[C@H]3C(=O)C[C@@H](c4ccccc4F)N(S(=O)(=O)c4ccc(C)cc4)[C@H]3C[C@H]2c2cccc3ccccc23)cc1	43*	-67	-1	26	8	-7
CO[C@@H](CN(C)S(=O)(=O)c1ccc(C)cc1)[C@H](C)CN(Cc1ccccc1Cl)[C@H](C)CO	0	nt	14	nt	-13	-19
C[C@@H]1CCCCO[C@@H](CN(C)S(=O)(=O)c2ccccc2)[C@H](C)CN([C@H](C)CO)C(=O)c2cc(NC(=O)Nc3ccc(C(F)(F)F)cc3)ccc2O1	0	34[16.7 µM]	12	89*	5	-1
CN1c2ccc(-c3cccc(F)c3)cc2[C@@H]2[C@@H](CCN2C(=O)c2ccc3c(c2)OCO3)[C@@H]1CO	0	nt	2	24	4	-13
C=C(C)C(=O)N1CC2(CC(c3cccc(NC(=O)CC)c3)=NO2)C[C@H]1C(N)=O (some centres undefined)	nt	nt	nt	nt	-6	nt
C[C@H](CO)N1C[C@H](C)[C@@H](CN(C)Cc2ccccc2)OCCCC[C@H](C)Oc2ccc(NC(=O)Nc3ccc(C(F)(F)F)cc3)cc2C1=O	-1	9[16.7 µM]	10	95*	-10	2
C[C@@H]1CCCCO[C@H](CN(C)Cc2ccc(C(F)(F)F)cc2)[C@@H](C)CN([C@@H](C)CO)C(=O)c2cc(NS(=O)(=O)c3cccs3)ccc2O1	-1	15[16.7 µM]	10	89*	6	nt
COc1ccccc1NC(=O)N[C@@H]1CC[C@H](CCNC(=O)Cc2ccccn2)O[C@H]1CO	0	-192[16.7 µM]	-1	6	-6	2
C[C@@H]1CN([C@@H](C)CO)C(=O)c2cccc(NC(=O)C3CCCCC3)c2O[C@H]1CN(C)Cc1ccccc1	1	63*[16.7 µM]	-1	6	nt	nt
CC(C)C[C@@H](CN1CCCC1CN1C(=S)NC[C@@H]1Cc1ccc(O)cc1)N1C[C@H](Cc2ccc(O)cc2)N(CC2CCCCCC2)C1=S (some centres undefined)	0	?	22	82*	4	nt
O=C(Nc1ccc(Cl)cn1)C1CCCN1S(=O)(=O)c1cccc2ccccc12 (centres undefined)	nt	70*	nt	nt	nt	4
O=C(O)CCn1cc(/C=C\C(=O)c2ccc(Cl)cc2)c(-c2cccc(Br)c2)n1	nt	-13	-2	-3	nt	6
C[C@H](CO)N1C[C@H](C)[C@@H](CN(C)Cc2cncnc2)Oc2ncc(C#CC3CCCCC3)cc2C1=O	0	-7[16.7 µM]	-4	nt	-5	0
CC(C)CC#Cc1ccc2c(c1)O[C@@H](CN(C)S(=O)(=O)c1cccc(F)c1)[C@@H](C)CN([C@@H](C)CO)S2(=O)=O	0	77*[16.7 µM]	18	nt	nt	nt
FC(F)Oc1ccc(-c2c[n+]3c(n2-c2ccccc2)CCCCC3)cc1	nt	-3	18	7	4	4
CCOc1ccc(-c2nc(CSCC(=O)NC3CC3)c(C)o2)cc1	nt	nt	nt	nt	-3	nt
O=C(CCl)Nc1cccc(Oc2ccccc2)c1	43*	3	14	15	-18	-10
CCn1c(/C=C/c2ccccc2C)nc2ccccc2c1=O	0	-5	-19	-46	1	-4
CN1c2ccc(-c3ccc(C#N)cc3)cc2[C@H]2[C@H](CCN2S(=O)(=O)c2ccc(F)cc2)[C@@H]1CO	0	nt	13	-3	8	1
CN1C(=O)c2cc(NC(=O)c3ccccc3Cl)ccc2OC[C@H]2O[C@H](CC(=O)NCC(F)(F)F)CC[C@H]21	0	-22[16.7 µM]	-5	-13	nt	nt
C[C@@H]1CN([C@@H](C)CO)C(=O)c2cc(NC(=O)C3CC3)ccc2O[C@H]1CN(C)Cc1ccc(C(=O)Nc2ccccc2N)cc1	0	17[16.7 µM]	39	nt	3	nt
Cc1nn(Cc2ccc(Cl)cc2)c(C)c1NC(=O)c1noc2c1CCCCC2	0	nt	4	nt	14	nt
COc1cc(/C=C/c2cc[n+](C)cc2)ccc1OCC(=O)Nc1ccc(Cl)c(Cl)c1	0	2	-5	110*	-5	-5
COc1cccc(C#Cc2cnc3c(c2)C(=O)N([C@H](C)CO)C[C@@H](C)[C@H](CN(C)C(=O)C2CC2)O3)c1	0	-45[16.7 µM]	7	nt	-5	nt

Screening results (PubChem BioAssay)
